Assays:
[1] = molecular target: PI3-kinase p110-alpha/p85-alpha (Homo sapiens) (UniProt P27986+P42336); assay: Inhibition of recombinant human full length N-terminal His-tagged/untagged p110alpha/p85alpha expressed in baculovirus expression system at 500 nM using PIP2 as substrate after 1 hr by Kinase-Glo reagent-based assay relative to control
[2] = test system: MM1.S; assay: Antiproliferative activity against human MM1S cells after 72 hrs by MTT assay; assay type: functional, cell-based
[3] = test system: MCF7; assay: Antiproliferative activity against human MCF7 cells after 72 hrs by MTT assay; assay type: functional, cell-based; conditions: MCF7, 72 h
[4] = test system: Raji; assay: Antiproliferative activity against human Raji cells after 72 hrs by MTT assay; assay type: functional, cell-based
How it was run: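 Log-phase cells were plated at 10000-15000 per well and exposed to serial concentrations after 24 h for 72 h. Read-out was MTT for 1-3 h, then 20% SDS overnight and absorbance at 570 nm. IC50 was calculated from growth versus untreated control, as mean ± SEM of at least three independent experiments.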

[5] = test system: HCT-116; assay: Antiproliferative activity against human HCT116 cells after 72 hrs by MTT assay; assay type: functional, cell-based; conditions: HCT-116, 72 h
[6] = molecular target: Serine/threonine-protein kinase mTOR (Homo sapiens, UniProt P42345); assay: Inhibition of recombinant N-terminal FLAG-tagged human mTOR (1362 to end residues) at 500 nM using ULight-4E-BP1 (Thr37/46) peptide as substrate after 1 hr by fluorescence assay relative to control
[7] = test system: HCT-116; assay: Antiproliferative activity against human HCT116 cells at 0.5 uM after 72 hrs by MTT assay relative to control; assay type: functional; conditions: HCT-116, 72 h
How it was run: (§1)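 HCT116 cells were grown in DMEM and Ramos cells in RPMI 1640, each with 10% FBS and penicillin/streptomycin, at 37 °C in 5% CO2. Log-phase cells were seeded at 10000-15000 per well and dosed after 24 h at 5 or 0.5 μM for 72 h. MTT was added for 1-3 h, followed by 20% SDS overnight, and A570 was read. Percent inhibition is relative to untreated control, as the mean of at least two experiments.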

[8] = test system: Ramos; assay: Antiproliferative activity against human Ramos cells at 0.5 uM after 72 hrs by MTT assay relative to control; assay type: functional; how it was run: as §1
[9] = test system: HCT-116; assay: Antiproliferative activity against human HCT116 cells at 5 uM after 72 hrs by MTT assay relative to control; assay type: functional; conditions: HCT-116, 72 h; how it was run: as §1
[10] = test system: Ramos; assay: Antiproliferative activity against human Ramos cells at 5 uM after 72 hrs by MTT assay relative to control; assay type: functional; how it was run: as §1
[11] = test system: MV4-11; assay: Antiproliferative activity against human MV4-11 cells after 72 hrs by MTT assay; assay type: functional, cell-based; conditions: MV4-11, 72 h
[12] = test system: OCI-AML-3; assay: Antiproliferative activity against human OCI-AML3 cells after 72 hrs by MTT assay; assay type: functional, cell-based; conditions: OCI-AML-3, 72 h
[13] = test system: OCI-AML2; assay: Antiproliferative activity against human OCI-AML2 cells after 72 hrs by MTT assay; assay type: functional, cell-based; conditions: OCI-AML2, 72 h

| SMILES | inhibition [1] [%] | IC50 [2] [nM] | IC50 [3] [nM] | IC50 [4] [nM] | IC50 [5] [nM] | inhibition [6] [%] | IC50 [11] [nM] | IC50 [12] [nM] | IC50 [13] [nM] | inhibition at 0.5 µM [7] [%] | inhibition at 0.5 µM [8] [%] | inhibition at 5 µM [9] [%] | inhibition at 5 µM [10] [%] |
| --- | --- | --- | --- | --- | --- | --- | --- | --- | --- | --- | --- | --- | --- |
| COc1ccc(-c2nc(N3CCOCC3)c3cnn(CCCCCCC(=O)NO)c3n2)cn1 | 3.3 | > 500 | 372 | 44.9 | 66.9 | 58 |  |  |  |  |  |  |  |
| O=C(CCCCCCn1ncc2c(N3CCOCC3)nc(N3CCOCC3)nc21)NO | 4.5 | 192 | 372 | 159 | 89.9 | 2.2 |  |  |  | 92.9 | 91 | 95.2 | 97.4 |
| O=C(/C=C/c1ccc(Cn2ncc3c(N4CCOCC4)nc(N4CCOCC4)nc32)cc1)NO | -3 |  |  |  |  | -5.4 |  |  |  | 12 | 16.8 | 59.5 | 98.2 |
| O=C(CCCCCCCn1ncc2c(N3CCOCC3)nc(N3CCOCC3)nc21)NO | -1.2 |  |  |  |  | 4.4 |  |  |  | 13.8 | 26.9 | 71.8 | 99.1 |
| O=C(CCCCCn1ncc2c(N3CCOCC3)nc(N3CCOCC3)nc21)NO | 1 |  |  |  |  | -4.2 |  |  |  | 62.4 | 69.2 | 92.1 | 94.6 |
| COc1cccc(NC(=O)Nc2ccc(-c3nc(N4CCOCC4)c4cnn(CCCCCCC(=O)NO)c4n3)cc2)c1 |  | 464 |  | 247 | > 500 |  |  |  |  |  |  |  |  |
| CC(O)CNC(=O)Nc1ccc(-c2nc(N3CCOCC3)c3cnn(CCCCCCC(=O)NO)c3n2)cc1 (stereo unspecified) |  | 305 |  | 153 | 441 |  |  |  |  |  |  |  |  |
| COc1ccc(-c2nc(N3CCOCC3)c3cnn(CCCCCCC(=O)NO)c3n2)cc1 | -1 | 354 | 70.6 | 29.3 | 38 | 38 |  |  |  |  |  |  |  |
| CN1CCN(c2nc(N3CCOCC3)c3cnn(CCCCCC(=O)NO)c3n2)CC1 | 1.5 |  |  |  |  | -1.7 |  |  |  | 10.2 | 91.2 | 56.9 | 99.5 |
| O=C(CCn1ncc2c(N3CCOCC3)nc(N3CCOCC3)nc21)NO | 11 |  |  |  |  | -5 |  |  |  | 6.3 | 8.5 | 22.4 | 15.7 |
| O=C(CCCCCCn1ncc2c(N3CCOCC3)nc(-c3cccnc3)nc21)NO | -0.1 | > 500 | > 500 | > 500 | 296 | 17 |  |  |  |  |  |  |  |
| O=C(Cn1ncc2c(N3CCOCC3)nc(N3CCOCC3)nc21)NO | 5.9 |  |  |  |  |  |  |  |  | 3.5 | 1.1 | 18.1 | 12.4 |
| CS(=O)(=O)c1ccc(-c2nc(N3CCOCC3)c3cnn(CCCCCCC(=O)NO)c3n2)cc1 | 31 | 168 | > 500 | 111 | 76.5 | 64 |  |  |  |  |  |  |  |
| O=C(CCCCn1ncc2c(N3CCOCC3)nc(N3CCOCC3)nc21)NO | 15 |  |  |  |  | -5.4 |  |  |  | 22.6 | 33.3 | 55.8 | 60.2 |
| CN1CCN(c2nc(N3CCOCC3)c3cnn(CCCCCCC(=O)NO)c3n2)CC1 | -6.2 |  |  |  |  | -0.4 |  |  |  | 59.9 | 90.1 | 80.3 | 99.5 |
| O=C(CCCn1ncc2c(N3CCOCC3)nc(N3CCOCC3)nc21)NO | 17 |  |  |  |  | 21 |  |  |  | 15.7 | 20.5 | 30.1 | 39.6 |

The remaining compounds from weak to strong by IC50 [2], led by results:

| inhibition [1] [%] | IC50 [2] [nM] | IC50 [3] [nM] | IC50 [4] [nM] | IC50 [5] [nM] | inhibition [6] [%] | IC50 [11] [nM] | IC50 [12] [nM] | IC50 [13] [nM] | SMILES | inhibition at 0.5 µM [7] [%] | inhibition at 0.5 µM [8] [%] | inhibition at 5 µM [9] [%] | inhibition at 5 µM [10] [%] |
| --- | --- | --- | --- | --- | --- | --- | --- | --- | --- | --- | --- | --- | --- |
|  | 126 |  | 127 | 111 |  | 26.5 | 40.1 | 32.8 | O=C(CCCCCCn1ncc2c(N3CCOCC3)nc(-c3ccc(NC(=O)N4CCNCC4)cc3)nc21)NO |  |  |  |  |
|  | 83.4 |  | 42.5 | 104 |  |  |  |  | CCCNC(=O)Nc1ccc(-c2nc(N3CCOCC3)c3cnn(CCCCCCC(=O)NO)c3n2)cc1 |  |  |  |  |
|  | 64.3 |  | 60.8 | 144 |  |  |  |  | O=C(CCCCCCn1ncc2c(N3CCOCC3)nc(-c3ccc(NC(=O)Nc4ncc(Br)cn4)cc3)nc21)NO |  |  |  |  |
|  | 60.3 |  | 61.1 | 57.2 |  |  |  |  | O=C(CCCCCCn1ncc2c(N3CCOCC3)nc(-c3ccc(NC(=O)NCCO)cc3)nc21)NO |  |  |  |  |
| -3.8 | 52.3 | 180 | 15.3 | 107 | 85 |  |  |  | O=C(CCCCCCn1ncc2c(N3CCOCC3)nc(-c3cc[nH]c3)nc21)NO |  |  |  |  |
|  | 39.2 |  | 148 | 68 |  | 13.9 | 15 | 16.9 | O=C(CCCCCCn1ncc2c(N3CCOCC3)nc(-c3ccc(NC(=O)N4CCSCC4)cc3)nc21)NO |  |  |  |  |
| 9.7 | 35.6 | 202 | 14.6 | 72.8 | 55 |  |  |  | O=C(CCCCCCn1ncc2c(N3CCOCC3)nc(-c3ccsc3)nc21)NO |  |  |  |  |
| 1.2 | 32.6 | 221 | 31.7 | 163 | 40 |  |  |  | Nc1ncc(-c2nc(N3CCOCC3)c3cnn(CCCCCCC(=O)NO)c3n2)cn1 |  |  |  |  |
|  | 27.8 |  | 14.6 | 100 |  | 12.6 | 30.1 | 29 | O=C(CCCCCCn1ncc2c(N3CCOCC3)nc(-c3ccc(NC(=O)N4CCOCC4)cc3)nc21)NO |  |  |  |  |
|  | 24.7 |  | 22.1 | 26.1 |  |  |  |  | Cc1ccc(NC(=O)Nc2ccc(-c3nc(N4CCOCC4)c4cnn(CCCCCCC(=O)NO)c4n3)cc2)cc1 |  |  |  |  |
|  | 20.2 |  | 19 | 24.6 |  |  |  |  | Cc1cccnc1NC(=O)Nc1ccc(-c2nc(N3CCOCC3)c3cnn(CCCCCCC(=O)NO)c3n2)cc1 |  |  |  |  |
| 8.4 | 15.6 | 156 | 7.7 | 34.9 | 35 |  |  |  | O=C(CCCCCCn1ncc2c(N3CCOCC3)nc(-c3ccoc3)nc21)NO |  |  |  |  |
|  | 15.3 |  | 19.1 | 33.9 |  | 18.3 | 8.79 | 9.71 | CCCCNC(=O)Nc1ccc(-c2nc(N3CCOCC3)c3cnn(CCCCCCC(=O)NO)c3n2)cc1 |  |  |  |  |
|  | 13.4 |  | 3.5 | 51.6 |  |  |  |  | CNC(=O)Nc1ccc(-c2nc(N3CCOCC3)c3cnn(CCCCCCC(=O)NO)c3n2)cc1 |  |  |  |  |
|  | 11.8 |  | 19.7 | 61.9 |  | 10.4 | 16.3 | 18.4 | CCNC(=O)Nc1ccc(-c2nc(N3CCOCC3)c3cnn(CCCCCCC(=O)NO)c3n2)cc1 |  |  |  |  |
| 1.9 | 8.4 | 163 | 7.1 | 61.3 | 35 |  |  |  | Nc1ccc(-c2nc(N3CCOCC3)c3cnn(CCCCCCC(=O)NO)c3n2)cn1 |  |  |  |  |

Source: ChEMBL document CHEMBL4411315, “Discovery of Novel Dual Histone Deacetylase and Mammalian Target of Rapamycin Target Inhibitors as a Promising Strategy for Cancer Therapy” (J Med Chem, 2019)
